Hits are enriched below; roughly 3.8% of the tested compounds scored in any of these assays.
KCNK9 inh: blocks the human KCNK9 two-pore domain potassium channel; Q9NPC2; B-score at 10 µM; AID 488922; HEK293 KCNK9, FluxOR thallium flux fluorescence; hits give low values; hit rate 1.2% among 310,000;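 active = ratio B-score over 3 SD below the library mean, with starting fluorescence within 5 SD of its mean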;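 also: negative B-score means less thallium flux so channel inhibition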
KCNQ1 inh: inhibitors of human KCNQ1 potassium channel; P51787; CHO-K1 KCNQ1, FluxOR thallium flux fluorescence; hits give high values; B-score at 10 µM; hit rate 1.3% among 310,000; AID 2642;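 active = compounds whose thallium flux B-score, printed positive for inhibition, exceeds three library SD while starting fluorescence stays within three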;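 also: channel opened by potassium depolarization with thallium stimulus after 20 min compound exposure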
Kir21 inh: blocks the mouse Kir2.1 inward-rectifier potassium channel. P35561. HEK293-Kir2.1, FluxOR thallium flux fluorescence; hits give low values. hit rate 0.85% among 310,000. AID 1672. B-score at 10 µM;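 active = fluorescence ratio B-score at or below minus 3 SD of library scores, with starting-brightness B-score within 2 SD, cut at about -4.2 in these data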;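 also: channel flux triggered by added potassium and thallium sulfate stimulus; B-score of peak minus minimum fluorescence over baseline after thallium stimulus; more negative B-score means stronger Kir2.1 block with less thallium influx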
KCNQ1 act: human KCNQ1 channel potentiation or activation; P51787; CHO-K1 KCNQ1, thallium flux FluxOR fluorescence; hits give high values; B-score at 10 µM; hit rate 0.35% among 310,000;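 active = fluorescence ratio B-score, a plate-corrected score, at least three library SD, with initial intensity B-score within 5 SD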
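Assay system: CHO-K1 cells stably expressing KCNQ1. Medium: assay buffer for compound exposure, DMSO matched across wells. Timing: 37 °C overnight plating, 90-min dark dye load, 20-min compound pretreatment. Signal: kinetic FluxOR fluorescence, 10 s baseline plus 110 s post-stimulus.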
hERG protect: compounds protecting human hERG from proarrhythmic drug block. hit rate 0.51% among 310,000. Q12809. activation (rescue from dofetilide block), less the hit threshold, % at 10 µM. AID 1511. CHO-hERG, FluxOR thallium flux, dofetilide IC70 present;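 active = activation above the mean of controls blocked by dofetilide plus 5 SD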;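 also: thallium influx through hERG after potassium depolarization seen as dye fluorescence rise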
KCNK3 block: human KCNK3 channel inhibition, primary screen; O14649; CHO-KCNK3 thallium flux, FluxOR fluorescence; hits give low values; hit rate 0.84% among 340,000; B-score at 10 µM;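 active = B-score under library mean minus 4 SD, starting fluorescence ratio at most library mean plus 5 SD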;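 also: more negative B-score means stronger inhibition of thallium flux through KCNK3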
Target sequence (O14649 whole entry, looked up): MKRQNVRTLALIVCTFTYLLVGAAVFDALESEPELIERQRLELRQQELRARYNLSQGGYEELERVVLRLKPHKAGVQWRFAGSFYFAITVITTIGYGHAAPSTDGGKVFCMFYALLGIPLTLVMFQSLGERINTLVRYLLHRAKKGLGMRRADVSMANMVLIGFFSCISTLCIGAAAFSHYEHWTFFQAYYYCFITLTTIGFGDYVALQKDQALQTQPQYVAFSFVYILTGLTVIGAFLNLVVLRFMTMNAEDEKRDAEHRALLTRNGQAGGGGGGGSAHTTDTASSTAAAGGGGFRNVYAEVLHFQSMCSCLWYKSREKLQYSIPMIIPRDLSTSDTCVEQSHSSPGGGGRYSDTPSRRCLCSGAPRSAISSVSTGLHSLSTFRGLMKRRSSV
Active calls of the source: *; i = inactive; nt = no result shown.

SMILES	KCNK9 inh	KCNQ1 inh	Kir21 inh	KCNQ1 act	hERG protect	KCNK3 block
COC(=O)c1ccccc1NC(=O)N1C[C@@H]2C[C@@H](C1)c1cccc(=O)n1C2	i	i	1.9	i	-4	i
Oc1ccccc1-[n+]1c(-c2ccccc2)cc(-c2ccccc2)cc1-c1ccccc1	i	14*	-12*	i	-43	i
CCC1(CCCC(=O)c2ccc(F)cc2)C(=O)NC(=S)NC1=O	i	i	-0.14	i	-1	i
CC(C)CCNC(=O)c1cc(C(=O)c2cc(F)ccc2O)cn(CCC(C)C)c1=O	i	i	-1.2	i	-6	i
CC(N)Cc1cn(Cc2ccccc2)c2ccccc12 (configuration not stated)	i	i	-0.78	i	-16	i
Cc1ccccc1N1C(=O)NC(=O)/C(=C/c2ccc(N3CCOCC3)o2)C1=O	i	6*	-3.5	i	-22	i
CCCCCn1c(=O)c(C(=O)Nc2ccccn2)c(O)c2ccccc21	-7.4*	i	0.24	i	-4	i
O=C(Nc1ccccc1)N1Cc2ccccc2-n2nncc2C1	nt	nt	nt	nt	nt	i
Cc1cc(C(=O)OCC(=O)Nc2ccccc2F)c(C)n1C1CC1	nt	nt	nt	nt	nt	i
O=C1NC(=O)N(c2ccc3c(c2)OCO3)C(=O)/C1=C\c1ccc(N2CCCCC2)o1	i	9*	-2	i	-14	i
Cc1ccc(N2C(=O)NC(=O)/C(=C\c3cnc(-c4ccccc4)nc3)C2=O)cc1	i	i	-0.26	i	-8	i
CCCCn1c(=O)c(C(=O)Nc2ccc(C)cn2)c(O)c2ccccc21	-7.7*	i	-0.48	i	-6	i
COc1ccc(-c2nn(CCC#N)cc2C(=O)NCc2ccccc2)cc1OC	i	i	0.03	i	-11	i
Oc1cc(O)cc(/C=C/c2ccc(O)cc2O)c1	nt	nt	nt	nt	nt	i
O=C1Nc2ccccc2/C1=C/c1cnc[nH]1	i	i	-2	i	-16	i
O=C(O)c1ccc(-[n+]2c(-c3ccccc3)cc(-c3ccccc3)cc2-c2ccccc2)cc1	i	i	-0.64	i	-2	i
Nc1ccccc1-[n+]1c(-c2ccccc2)cc(-c2ccccc2)cc1-c1ccccc1	i	7*	-5.8*	i	-17	i
CNCCCc1ccccc1	i	i	-0.03	i	6.5*	i
Cc1cc(N2CCCC2)ccc1C=C(C#N)C#N	-6.7*	12*	0.38	i	-27	i
O=c1[nH]c(O)c(/C=C2/C=CC(c3cc(Cl)ccc3Cl)=N2)c(=O)[nH]1	i	i	0.34	i	7.2*	i
C=C1C(=O)O[C@@H]2C[C@@H](C)[C@@H]3C=CC(=O)[C@@]3(C)[C@@H](OC(=O)CC(=O)O[C@H]3[C@@H]4C(=C)C(=O)O[C@@H]4C[C@@H](C)[C@@H]4C=CC(=O)[C@]43C)[C@H]12	i	i	-4.7*	i	-17	i
Oc1c(Br)c(Br)c(Br)c(Br)c1Br	nt	nt	nt	nt	nt	i
C#CCN[C@H](C)Cc1ccccc1	nt	nt	nt	nt	nt	i
CC(Cc1ccccc1)NCc1ccccc1O (configuration not stated)	i	i	-5.5*	i	-10	i
c1cncc(C2Nc3cccc4cccc(c34)N2)c1	i	i	0.43	i	-2	i
SMILES	KCNK9 inh	KCNQ1 inh	Kir21 inh	KCNQ1 act	hERG protect	KCNK3 block
COC(=O)C1CN(C#N)N(c2ccc(Cl)cc2)C12c1ccccc1-c1ccccc12 (configuration not stated)	-8.9*	i	1.5	i	-5	i
C/C(=N\NC(=O)c1ccccc1Cl)c1c(O)n(C2CCCCC2)c(=O)[nH]c1=O	i	i	-0.41	i	-15	i
COc1ccc(CCNCc2ccccc2)cc1	i	i	-2.9	i	-9	i
N#CSCC(=O)N1c2ccccc2CCc2ccccc21	-6.9*	i	-6.8*	i	-15	i
CC1([N+](=O)[O-])COP(=O)(NC2CCCC2)OC1 (configuration not stated)	nt	nt	nt	nt	nt	i
Cc1ccc(C(=O)N[C@@H](C)CN2C3=NC[C@H](Cc4ccccc4)N3C[C@H]2Cc2ccc(O)cc2)cc1Br	i	i	-5.4*	i	-19	nt
Cn1cc(/C=C2\C(=O)NC(=O)N(c3ccccc3)C2=O)c2ccccc21	-8*	i	0.01	i	-8	i
Fc1cccc(C2NCc3ccccc3-n3cccc32)c1 (configuration not stated)	i	i	-3.6	i	-5	i
O=C1NC(=O)C(CCc2ccncc2)(CCc2ccccn2)C(=O)N1c1ccc(Br)cc1 (configuration not stated)	i	i	-0.86	i	-7	i
COc1ccc(CNCCc2cccc(F)c2)c2ccccc12	i	i	-18*	i	-11	nt
CN1C(=O)C(=Cc2ccc(N3CCCCCC3)o2)C(=O)N(C)C1=S	nt	nt	nt	nt	nt	i
Cc1c(NS(=O)(=O)c2ccccc2)ccc([N+](=O)[O-])c1Cl	nt	nt	nt	nt	nt	i
COCCNC(=O)N1[C@H]2CC[C@@H]1C(C(=O)OC)=C(c1ccc(OC(F)(F)F)cc1)C2	nt	nt	nt	nt	nt	i
C(#CCN1CCOCC1)COCC#Cc1ccccc1	i	i	-2.2	i	5.3*	i
O=C1CN=C(c2ccccc2)c2cc(Br)ccc2N1	i	i	-0.4	i	-1	i
C=C(C)[C@H]1CN[C@H](C(=O)O)[C@H]1CC(=O)O	i	i	0.41	i	-6	i
C/C(=N\NC(=O)c1ccccc1O)c1c(O)n(C2CCCCC2)c(=O)[nH]c1=O	i	6*	-2	i	-15	i
COc1ccc(-c2nc3ccc(C(=O)N4CCC5(CC4)OCCO5)cc3nc2-c2ccc(OC)cc2)cc1	i	6*	0.24	i	-7	i
CCCCn1c(=O)c(C(=O)Nc2ccccc2S(N)(=O)=O)c(O)c2ccccc21	i	i	1.1	i	-4	i
c1ccc(CC(NCc2ccco2)c2ccccc2)cc1 (configuration not stated)	i	6*	-3.8	i	-15	i
COc1ccc(CCNCc2c(OC)ccc3ccccc23)cc1	i	i	-11*	i	-14	i
CCOC(=O)c1ccc(-[n+]2c(-c3ccccc3)cc(-c3ccccc3)cc2-c2ccccc2)cc1	i	12*	-11*	i	-41	i
Cc1ccccc1-[n+]1c(-c2ccccc2)cc(-c2ccccc2)cc1-c1ccccc1	i	10*	-16*	i	-41	i

High-throughput results (PubChem)
